This note sets out measurements from the array DNA melting data of Ke et al. (doi:10.1101/2024.01.08.574731).

Data set [1] in a line: melting temperature; fluorescence melt of hairpins on a sequencing array, two-state fit, raised by 9.35 °C to match UV melts. As to conditions: sodium 0.088 M. In a few lines: (§1)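 On a sequenced MiSeq flow cell, library hairpins with annealed Cy3 and quencher oligos were imaged for Cy3 fluorescence in 2.5 °C steps up to 60 °C, in 50 mM Na-HEPES pH 8.0, 25 mM NaCl. Normalisation used pre-quench Cy3 and control constructs. Bootstrapped two-state fits gave melting temperature and folding enthalpy, combined by inverse variance across four replicates and with fitted temperatures raised by 9.35 °C to match UV melts.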

Data set [2] can be described thus: folding enthalpy; higher = less favourable; fluorescence melt of hairpins on a sequencing array, two-state fit. To be noted: sodium 0.088 M. An outline of the steps:
as §1

In the case of GGAAAGAAATTTCC (((((....))))), the Tm in data set [1] amounted to 29.5 °C. Moreover, in data set [2], the folding enthalpy was -18.9 kcal/mol.
GGAAAGCGAAAGCTATCC (((.(((....))).))): the Tm in data set [1] worked out at 47.2 °C. Moreover, in data set [2], the folding enthalpy was -25.2 kcal/mol.
On to GGAAAGGGAAACCTTTTC (.(((((....))))).), for which the Tm in data set [1] was found to be 37.6 °C. In addition, in data set [2], the folding enthalpy is -24.3 kcal/mol.
On to GGAAATCGAAAGATATCC (((.(((....))).))), for which the Tm in data set [1] was 37.8 °C. For the same sequence, the folding enthalpy in data set [2] was -26.2 kcal/mol.
Regarding GGAAATCGAAAGATCTCC (((.(((....))).))), the Tm in data set [1] is 34.9 °C. Moreover, the folding enthalpy in data set [2] was -26.1 kcal/mol.
In the case of GGAAATCGAAAGATTCC (((.(((....)))))), in data set [1], the Tm worked out at 40.4 °C. Besides, the folding enthalpy in data set [2] was -20.9 kcal/mol.
Consider GGAAATTCGAAAGAATCC (((..(((....)))))), for which the Tm in data set [1] is 26 °C. For the same sequence, the folding enthalpy in data set [2] is -9.79 kcal/mol.
With GGAACAGAAATGTTCC ((((((....)))))), the Tm in data set [1] was 54.9 °C. Further, the folding enthalpy in data set [2] was -39 kcal/mol.
With GGAACAGGAAACTGCTCC (((.(((....))).))), in data set [1], the Tm is 40.8 °C. For the same sequence, the folding enthalpy in data set [2] is -31.1 kcal/mol.
Take GGAACCGAAAGGTAGTCC ((((((....)))..))): the Tm in data set [1] is 29.8 °C. The folding enthalpy in data set [2] is -12 kcal/mol.
Take GGAACCGAAAGGTATTCC ((((((....)))..))): the Tm in data set [1] was 33.8 °C. Moreover, the folding enthalpy in data set [2] is -13.3 kcal/mol.
On the same counts, the results for GGAACCGAAAGGTTCTCC ((((((....)))..))) are 51.9 °C and -10.8 kcal/mol.
For GGAACCTCGAAAGAGTCC (((..(((....)))))), in data set [1], the Tm turned out to be 27 °C. In addition, the folding enthalpy in data set [2] is -11.3 kcal/mol.
As to GGAACGCGAAAGCGTCC (((.(((....)))))), the Tm in data set [1] was determined as 53.8 °C. In data set [2], the folding enthalpy is -13.4 kcal/mol.
For GGAACGGGAAACTGTTCC (((((.(....).))))), in that order: 53 °C and -42.4 kcal/mol.
As to GGAACTCGAAAGAGATCC (((.(((....))).))), in data set [1], the Tm is 49.5 °C. The folding enthalpy in data set [2] was -34.4 kcal/mol.
On the same counts, the results for GGAACTCGAAAGAGTCC (((.(((....)))))) are 49.2 °C and -19.5 kcal/mol.
As for GGAACTGCGAAAGCATCC (((..(((....)))))), the Tm in data set [1] was determined as 24.6 °C. In data set [2], the folding enthalpy was -6.59 kcal/mol.
As to GGAACTGGAAACAGTTTC (.(((((....))))).), the Tm in data set [1] was 46.2 °C. In data set [2], the folding enthalpy is -27.7 kcal/mol.
Consider GGAAGAACGAAAGTTTCC (((..(((....)))))), for which the Tm in data set [1] is 33 °C. Moreover, the folding enthalpy in data set [2] was -14.9 kcal/mol.
On the same counts, the results for GGAAGACGAAAGTCATCC (((.(((....))).))) are 48.7 °C and -26 kcal/mol.
For GGAAGAGAAATCTTCC ((((((....)))))), the Tm in data set [1] came out at 47.7 °C. For the same sequence, the folding enthalpy in data set [2] was -24.1 kcal/mol.
For GGAAGAGGAAACTCCTCC (((.(((....))).))), the Tm in data set [1] worked out at 28 °C. Also, the folding enthalpy in data set [2] is -13.9 kcal/mol.
GGAAGAGGAAACTCTTTC (.(((((....))))).): the Tm in data set [1] amounted to 37.3 °C. Further, the folding enthalpy in data set [2] was -27 kcal/mol.
Take GGAAGAGGAAACTTTTCC ((((.((....)).)))): in data set [1], the Tm was 32.8 °C. In data set [2], the folding enthalpy is -15.8 kcal/mol.
Turning to GGAAGCGAAAGCTGATCC ((((((....)))..))), the Tm in data set [1] came to 36.9 °C. Moreover, the folding enthalpy in data set [2] was -12.4 kcal/mol.
Consider GGAAGCGGAAACACTTCC (((((.(....).))))), for which, in data set [1], the Tm came out at 44.3 °C. In data set [2], the folding enthalpy was -32.9 kcal/mol.
As to GGAAGCGGAAACGCTCCC ((.((((....)))).)), the Tm in data set [1] came out at 52.4 °C. In data set [2], the folding enthalpy is -19.8 kcal/mol.
With GGAAGGCGAAAGCCATCC (((.(((....))).))), the Tm in data set [1] stood at 53.3 °C. Moreover, in data set [2], the folding enthalpy is -21.1 kcal/mol.
On the same counts, the results for GGAAGTACGAAAGTATCC (((..(((....)))))) are 23.4 °C and -11.1 kcal/mol.
